Source: ChEMBL document CHEMBL5058577, “EUbOPEN Chemogenomics Library 2 (Multiplex)” (2022)

Tested on: U2OS
Assay: Multiplex assay against U2OS
Assay type: toxicity, cell-based
Details: human
Outline: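 Live cells carried four stains from seeding: Hoechst33342, BioTracker Green Microtubule Cytoskeleton Dye, MitoTracker Red and Annexin V Alexa Fluor 680. They were imaged on a CQ1 microscope at 37°C and 5% CO2 after compound addition. Using CellPathfinder machine-learning gating, cells were split into Hoechst high-intensity objects or normal cells, normal cells into healthy, pyknosed or fragmented nuclei, and pyknosed cells into mitotic or apoptotic; tubulin, mitochondrial-mass and membrane-permeability phenotypes are per cents of healthy-nucleus cells.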

[1] = 12 h, 1 µM, compound concentration 1 uM, replicate 1
[2] = 12 h, 1 µM, compound concentration 1 uM, replicate 2
[3] = 12 h, 10 µM, compound concentration 10 uM, replicate 1
[4] = 12 h, 10 µM, compound concentration 10 uM, replicate 2
[5] = 24 h, 1 µM, compound concentration 1 uM, replicate 1
[6] = 24 h, 1 µM, compound concentration 1 uM, replicate 2
[7] = 24 h, 10 µM, compound concentration 10 uM, replicate 1
[8] = 24 h, 10 µM, compound concentration 10 uM, replicate 2
[9] = 48 h, 1 µM, compound concentration 1 uM, replicate 1
[10] = 48 h, 1 µM, compound concentration 1 uM, replicate 2
[11] = 48 h, 10 µM, compound concentration 10 uM, replicate 1
[12] = 48 h, 10 µM, compound concentration 10 uM, replicate 2

Cc1cnc(-c2cc(N3CCN(C(=O)CCS(C)(=O)=O)CC3)ncc2Cl)c(C)c1
Population Apoptotic (%) [1]: 86%
Population Fragmented Nuclei (%) [1]: 37%
Population Healthy Nuclei (%) [1]: 54%
Population Hoechst High Intensity Objects (%) [1]: 2%
Population Membrane Permeable-Phenotype (%) [1]: 10%
Population Mitochondria Different-Phenotype (%) [1]: 1%
Population Mitotic Cells (%) [1]: 13%
Population Normal (%) [1]: 97%
Population Pyknosed Nuclei (%) [1]: 8%
Population Tubulin-Different-Phenotype (%) [1]: 2%
Total Cell Count [1]: 183
Population Apoptotic (%) [2]: 100%
Population Fragmented Nuclei (%) [2]: 18%
Population Healthy Nuclei (%) [2]: 73%
Population Hoechst High Intensity Objects (%) [2]: 1%
Population Mitochondria Different-Phenotype (%) [2]: 7%
Population Mitotic Cells (%) [2]: 0%
Population Normal (%) [2]: 98%
Population Tubulin-Different-Phenotype (%) [2]: 7%
Total Cell Count [2]: 111
Population Apoptotic (%) [3]: 85%
Population Fragmented Nuclei (%) [3]: 24%
Population Healthy Nuclei (%) [3]: 67%
Population Hoechst High Intensity Objects (%) [3]: 1%
Population Membrane Permeable-Phenotype (%) [3]: 4%
Population Mitochondria Different-Phenotype (%) [3]: 3%
Population Mitotic Cells (%) [3]: 14%
Population Normal (%) [3]: 98%
Population Pyknosed Nuclei (%) [3]: 8%
Population Tubulin-Different-Phenotype (%) [3]: 1%
Total Cell Count [3]: 258
Population Apoptotic (%) [4]: 75%
Population Fragmented Nuclei (%) [4]: 17%
Population Healthy Nuclei (%) [4]: 73%
Population Membrane Permeable-Phenotype (%) [4]: 20%
Population Mitochondria Different-Phenotype (%) [4]: 7%
Population Mitotic Cells (%) [4]: 25%
Population Pyknosed Nuclei (%) [4]: 9%
Population Tubulin-Different-Phenotype (%) [4]: 15%
Total Cell Count [4]: 88
Population Apoptotic (%) [5]: 80%
Population Fragmented Nuclei (%) [5]: 30%
Population Healthy Nuclei (%) [5]: 62%
Population Hoechst High Intensity Objects (%) [5]: 2%
Population Membrane Permeable-Phenotype (%) [5]: 5%
Population Mitochondria Different-Phenotype (%) [5]: 3%
Population Mitotic Cells (%) [5]: 20%
Population Normal (%) [5]: 97%
Population Pyknosed Nuclei (%) [5]: 6%
Population Tubulin-Different-Phenotype (%) [5]: 2%
Total Cell Count [5]: 220
Population Apoptotic (%) [6]: 90%
Population Fragmented Nuclei (%) [6]: 17%
Population Healthy Nuclei (%) [6]: 75%
Population Membrane Permeable-Phenotype (%) [6]: 8%
Population Mitochondria Different-Phenotype (%) [6]: 5%
Population Mitotic Cells (%) [6]: 10%
Population Pyknosed Nuclei (%) [6]: 7%
Population Tubulin-Different-Phenotype (%) [6]: 8%
Total Cell Count [6]: 136
Population Apoptotic (%) [7]: 80%
Population Fragmented Nuclei (%) [7]: 20%
Population Healthy Nuclei (%) [7]: 74%
Population Hoechst High Intensity Objects (%) [7]: 2%
Population Membrane Permeable-Phenotype (%) [7]: 4%
Population Mitochondria Different-Phenotype (%) [7]: 2%
Population Mitotic Cells (%) [7]: 20%
Population Normal (%) [7]: 97%
Population Pyknosed Nuclei (%) [7]: 4%
Population Tubulin-Different-Phenotype (%) [7]: 0%
Total Cell Count [7]: 309
Population Apoptotic (%) [8]: 85%
Population Fragmented Nuclei (%) [8]: 21%
Population Healthy Nuclei (%) [8]: 64%
Population Hoechst High Intensity Objects (%) [8]: 0%
Population Membrane Permeable-Phenotype (%) [8]: 18%
Population Mitochondria Different-Phenotype (%) [8]: 1%
Population Mitotic Cells (%) [8]: 14%
Population Normal (%) [8]: 99%
Population Pyknosed Nuclei (%) [8]: 13%
Population Tubulin-Different-Phenotype (%) [8]: 7%
Total Cell Count [8]: 103
Population Apoptotic (%) [9]: 78%
Population Fragmented Nuclei (%) [9]: 29%
Population Healthy Nuclei (%) [9]: 63%
Population Hoechst High Intensity Objects (%) [9]: 0%
Population Membrane Permeable-Phenotype (%) [9]: 3%
Population Mitochondria Different-Phenotype (%) [9]: 2%
Population Mitotic Cells (%) [9]: 21%
Population Normal (%) [9]: 99%
Population Pyknosed Nuclei (%) [9]: 7%
Population Tubulin-Different-Phenotype (%) [9]: 1%
Total Cell Count [9]: 325
Population Apoptotic (%) [10]: 95%
Population Fragmented Nuclei (%) [10]: 15%
Population Healthy Nuclei (%) [10]: 73%
Population Hoechst High Intensity Objects (%) [10]: 1%
Population Membrane Permeable-Phenotype (%) [10]: 4%
Population Mitochondria Different-Phenotype (%) [10]: 5%
Population Mitotic Cells (%) [10]: 5%
Population Normal (%) [10]: 98%
Population Pyknosed Nuclei (%) [10]: 10%
Population Tubulin-Different-Phenotype (%) [10]: 3%
Total Cell Count [10]: 184
Population Apoptotic (%) [11]: 94%
Population Fragmented Nuclei (%) [11]: 11%
Population Healthy Nuclei (%) [11]: 80%
Population Hoechst High Intensity Objects (%) [11]: 1%
Population Membrane Permeable-Phenotype (%) [11]: 4%
Population Mitochondria Different-Phenotype (%) [11]: 2%
Population Mitotic Cells (%) [11]: 5%
Population Normal (%) [11]: 98%
Population Pyknosed Nuclei (%) [11]: 7%
Population Tubulin-Different-Phenotype (%) [11]: 2%
Total Cell Count [11]: 485
Population Apoptotic (%) [12]: 100%
Population Fragmented Nuclei (%) [12]: 22%
Population Healthy Nuclei (%) [12]: 71%
Population Hoechst High Intensity Objects (%) [12]: 3%
Population Membrane Permeable-Phenotype (%) [12]: 13%
Population Mitochondria Different-Phenotype (%) [12]: 7%
Population Mitotic Cells (%) [12]: 0%
Population Normal (%) [12]: 96%
Population Pyknosed Nuclei (%) [12]: 5%
Population Tubulin-Different-Phenotype (%) [12]: 7%
Total Cell Count [12]: 141
